Some of the results follow. Unmarked numbers belong to inactive results. Active and inactive are the calls of the source.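 The calls were made as follows: active = fluorescence beyond the plate control mean plus 3 SD, with a fluorescence-to-maximum score over 2 (cut at about 25 in these data); inactive = the rest.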
assay: compound autofluorescence in ABCB1-expressing CCRF-Adr cells, confirmation, artefact control for ABC transporter inhibitor project, cell-based, 488/530 nm, flow cytometry (AID 1483); conditions: compound autofluorescence 488/530 nm, at 6.6 µM, active compounds read high
In short: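 Probe or stimulus: JC-1 substrate omitted | Assay system: Drug-resistant CCRF-Adr cells | Compound dosing: One dose, 6.6 µM | Measure: Compound-treated cell MFI minus DMSO-treated cell MFI | Control set: DMSO-treated cell wells as background reference | Times: Compound with cells 10 min end-over-end rotation, 25 °C, immediate read | Signal: Flow cytometric MFI, 530 ± 20 nm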

Row | Compound | fluorescence
1 | COc1ccc(-n2c(C)cc(C(=O)COC(=O)c3cc(OC)c(OC)cc3NC(=O)c3cccs3)c2C)cc1 | 2.26
2 | CCN1/C(=C/c2ccc3ccc(C)cc3[n+]2CC)Sc2ccccc21 | 130 (active)
3 | CCOCC(=O)Nc1sc2c(c1C(=O)OCC)CCCC2 | 0.31
4 | C=CCn1c(SCCOc2ccc(OC)cc2)nnc1C(NC(=O)c1ccc(OC)cc1)C(C)C (stereo not drawn) | 180 (active)
5 | Cc1cccc2cc(CN(Cc3cccs3)C(c3nnnn3C3CCCC3)C(C)C)c(=O)[nH]c12 (stereo not drawn) | -4.84
6 | Cc1ccc(OCC(O)CN2CCN(CC(O)COc3ccc(C)cc3Cl)CC2)c(Cl)c1 (stereo not drawn) | 22.4
7 | COc1ccc(C)cc1NC(=O)C(Sc1ccccc1)c1ccccc1 (stereo not drawn) | -2.64
8 | C/C(=N\Nc1ncc(Cl)cc1Cl)c1ccc(S(=O)(=O)NCc2ccco2)cc1 | -2.49
9 | Cc1c(CCOC(=O)CC23CC4CC(CC(C)(C4)C2)C3)sc[n+]1Cc1ccc([N+](=O)[O-])cc1 | -2.94
10 | COc1cccc(NC(=O)c2ccc(Cn3cc([N+](=O)[O-])cn3)o2)c1 | 5.61
11 | Cc1ccc(-n2c(SCC(=O)Nc3ncc(Cl)cc3Cl)nc3ccccc32)cc1 | -0.64
12 | O=C(Cc1c[nH]c2ccccc12)N/N=C/c1cccc(F)c1 | 4.76
13 | CCOC(=O)c1sc(NC(=O)CSc2nnc(-c3ccco3)o2)c(C(=O)OCC)c1C | 0.61

From PubChem BioAssay AID1483 (NMMLSC, 2009)
